Results from ChEMBL document CHEMBL4052792, “3-Hydroxykynurenine, a Tryptophan Metabolite Generated during the Infection, Is Active Against Trypanosoma cruzi” (ACS Med Chem Lett, 2017).
Activity calls are given as the source filed them. The calls are words filed in the database; no cut-off is given here.

Columns and labels:
[1] = Induction of apoptosis in BALB/C mouse BMDM assessed as cells with hypodiploid DNA content at 20 uM after 24 hrs by FITC/propidium iodide staining based flow cytometric analysis (reference value: 29.9%); assay type: functional
[2] = test system: Candida albicans; experiment: Antimicrobial activity against Candida albicans ATCC10231 after 10 to 20 hrs; assay type: functional
[3] = test system: Trypanosoma cruzi; experiment: Trypanocidal activity against Trypanosoma cruzi Tulahuen trypomastigotes infected in BALB/C mouse bone marrow derived macrophages assessed as induction of cell lysis at trypomastigote stage after 24 hrs
[4] = test system: Trypanosoma cruzi; experiment: Trypanocidal activity against Trypanosoma cruzi Tulahuen amastigotes infected in BALB/C mouse bone marrow derived macrophages assessed as parasite infected macrophages at 800 uM treated for 24 hrs followed by compound washout measured after 48 hrs by immunofluorescence assay (reference value: 26.84 +/- 7.81%); assay type: functional
[5] = test system: Trypanosoma cruzi; experiment: Ratio of IC50 for Trypanosoma cruzi Tulahuen trypomastigotes infected in BALB/C mouse bone marrow derived macrophages to IC50 for Trypanosoma cruzi Tulahuen amastigotes infected in BALB/C mouse bone marrow derived macrophages; assay type: functional
[6] = test system: Trypanosoma cruzi; experiment: Trypanocidal activity against Trypanosoma cruzi Tulahuen amastigotes infected in BALB/C mouse bone marrow derived macrophages assessed as endocytic index at 20 uM treated for 24 hrs followed by compound washout measured after 48 hrs by immunofluorescence assay (reference value: 213.66 +/- 58.79); assay type: functional
[7] = test system: Trypanosoma cruzi; experiment: Trypanostatic activity against Trypanosoma cruzi Tulahuen amastigotes infected in BALB/C mouse bone marrow derived macrophages assessed as effect on flagellum structure at 20 uM after 24 hrs by transmission electron microscopic analysis; assay type: functional
How it was run: (§1)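 Bone marrow-derived macrophages were infected for 24 h, then exposed to 20 μM for 24 h or left untreated. Intracellular amastigote ultrastructure was examined by transmission electron microscopy, covering mitochondrion, nucleus, kinetoplast, flagellum, flagellar pocket, subpellicular microtubules and cytoplasmic structures.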

[8] = Induction of apoptosis in BALB/C mouse BMDM assessed as cells with hypodiploid DNA content at 4000 uM after 24 hrs by FITC/propidium iodide staining based flow cytometric analysis (reference value: 29.9%); assay type: functional
[9] = Induction of apoptosis in BALB/C mouse BMDM assessed as cells with hypodiploid DNA content at 200 uM after 24 hrs by FITC/propidium iodide staining based flow cytometric analysis (reference value: 29.9%); assay type: functional
[10] = Induction of apoptosis in BALB/C mouse BMDM assessed as cells with hypodiploid DNA content at 10000 uM after 24 hrs by FITC/propidium iodide staining based flow cytometric analysis (reference value: 29.9%); assay type: functional
[11] = test system: Trypanosoma cruzi; experiment: Trypanostatic activity against Trypanosoma cruzi Tulahuen amastigotes infected in BALB/C mouse bone marrow derived macrophages assessed as effect on flagellar pocket at 20 uM after 24 hrs by transmission electron microscopic analysis; assay type: functional; how it was run: as §1
[12] = test system: Trypanosoma cruzi; experiment: Trypanocidal activity against Trypanosoma cruzi Tulahuen trypomastigotes assessed as increase in parasite death up to 72 hrs by trypan blue assay; assay type: functional
How it was run: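 Bloodstream trypomastigotes were incubated at 37 °C in culture medium alone or with increasing doses for 24, 48 and 72 h. Parasite death was scored as percentage by trypan blue exclusion. Results are means ± SD of three independent experiments.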

[13] = test system: Trypanosoma cruzi; experiment: Trypanocidal activity against Trypanosoma cruzi Tulahuen amastigotes infected in BALB/C mouse bone marrow derived macrophages assessed as endocytic index at 800 uM treated for 24 hrs followed by compound washout measured after 48 hrs by immunofluorescence assay (reference value: 213.66 +/- 58.79); assay type: functional
[14] = test system: Trypanosoma cruzi; experiment: Induction of mitochondrial membrane potential in Trypanosoma cruzi Tulahuen trypomastigotes at 10 mM after 24 hrs by Rh123/PI staining-based flow cytometric analysis (reference value: 3.25 +/- 1.66%); assay type: functional
How it was run: (§2)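 Trypomastigotes were treated with 3-HK for 24 h at 37 °C, then incubated with PI plus Rh123. Rh123 fluorescence was read by flow cytometry in PI-negative (live) parasites. The depolarized fraction was taken as the low-fluorescence M2 population. Index of variation = (treated median − control median)/control median. Three experiments were run.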

[15] = test system: Trypanosoma cruzi; experiment: Reduction of mitochondrial membrane potential in Trypanosoma cruzi Tulahuen trypomastigotes after 24 hrs by Rh123/PI staining-based flow cytometric analysis; assay type: functional; how it was run: as §2
[16] = test system: Trypanosoma cruzi; experiment: Trypanocidal activity against Trypanosoma cruzi Tulahuen amastigotes infected in BALB/C mouse bone marrow derived macrophages assessed as endocytic index at 200 uM treated for 24 hrs followed by compound washout measured after 48 hrs by immunofluorescence assay (reference value: 213.66 +/- 58.79); assay type: functional
[17] = test system: Trypanosoma cruzi; experiment: Trypanocidal activity against Trypanosoma cruzi Tulahuen amastigotes infected in BALB/C mouse bone marrow derived macrophages assessed as reduction in parasite infected macrophages at 0.2 uM after 72 hrs by immunofluorescence assay relative to control; assay type: functional
[18] = test system: Trypanosoma cruzi; experiment: Trypanostatic activity against Trypanosoma cruzi Tulahuen amastigotes infected in BALB/C mouse bone marrow derived macrophages assessed as swollen mitochondrion at 20 uM after 24 hrs by transmission electron microscopic analysis; assay type: functional; how it was run: as §1
[19] = test system: Trypanosoma cruzi; experiment: Trypanocidal activity against Trypanosoma cruzi Tulahuen amastigotes infected in BALB/C mouse bone marrow derived macrophages assessed as reduction intracellular parasite growth after 24 hrs by immunofluorescence assay; assay type: functional, cell-based
How it was run: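 Macrophages were infected with trypomastigotes and treated with 3-HK for 24 h. Immunofluorescence counts were made at 72 h post-infection. Intracellular parasites per 200 cells were expressed relative to medium-treated cultures, and infected cells were counted among 200 macrophages. Data are means ± SD of four independent experiments.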

[20] = test system: Trypanosoma cruzi; experiment: Induction of mitochondrial membrane depolarization in Trypanosoma cruzi Tulahuen trypomastigotes at 8000 uM after 24 hrs by Rh123/propidium iodide staining-based flow cytometric analysis (reference value: 3.25 +/- 1.66%); assay type: functional; how it was run: as §2
[21] = test system: Trypanosoma cruzi; experiment: Trypanocidal activity against Trypanosoma cruzi Tulahuen amastigotes infected in BALB/C mouse bone marrow derived macrophages assessed as endocytic index at 2000 uM treated for 24 hrs followed by compound washout measured after 48 hrs by immunofluorescence assay (reference value: 213.66 +/- 58.79); assay type: functional
[22] = test system: Trypanosoma cruzi; experiment: Trypanocidal activity against Trypanosoma cruzi Tulahuen amastigotes infected in BALB/C mouse bone marrow derived macrophages assessed as endocytic index at 1200 uM treated for 24 hrs followed by compound washout measured after 48 hrs by immunofluorescence assay (reference value: 213.66 +/- 58.79); assay type: functional
[23] = Cytotoxicity against BALB/C mouse BMDM assessed as reduction in cell viability at 0.2 to 2000 uM after 24 hrs by trypan blue exclusion assay; assay type: cell-based
How it was run: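 Mammalian cells (human PBMC, Swan 71, Jurkat; bone marrow-derived macrophages; J774) were exposed to 3-HK at 0.2 to 2000 μM for 24 h. Viability was then scored by trypan blue exclusion.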

[24] = test system: Trypanosoma cruzi; experiment: Induction of mitochondrial membrane depolarization in Trypanosoma cruzi Tulahuen trypomastigotes at 2000 uM after 24 hrs by Rh123/propidium iodide staining-based flow cytometric analysis (reference value: 3.25 +/- 1.66%); assay type: functional; how it was run: as §2
[25] = test system: Trypanosoma cruzi; experiment: Trypanocidal activity against Trypanosoma cruzi Tulahuen amastigotes infected in BALB/C mouse bone marrow derived macrophages assessed as endocytic index at 1500 uM treated for 24 hrs followed by compound washout measured after 48 hrs by immunofluorescence assay (reference value: 213.66 +/- 58.79); assay type: functional
[26] = Induction of apoptosis in BALB/C mouse BMDM assessed as cells with hypodiploid DNA content at 8000 uM after 24 hrs by FITC/propidium iodide staining based flow cytometric analysis (reference value: 29.9%); assay type: functional

Nc1c(O)cccc1C(=O)C[C@H](N)C(=O)O
Activity [1]: 25.9% | IC50 [2]: 30 to 137 µM | IC50 [3]: 1200 µM | Activity [4]: 15.1% | Ratio IC50 [5]: 6000 | Activity [6]: 51.74 | Activity [7]: inactive | Activity [8]: 30.9% | Activity [9]: 35.4% | Activity [10]: 29.5% | Activity [11]: inactive | Activity [12]: Dose-dependent effect | Activity [13]: 99.39 | Activity [14]: 40% | Activity [15]: Dose-dependent effect | Activity [16]: 51.43 | inhibition at 0.2 µM [17]: 59% | Activity [18]: Active | IC50 [19]: 0.2 µM | Activity [20]: 40.7% | Activity [21]: 104.34 | Activity [22]: 106.06 | Activity [23]: Non-Toxic | Activity [24]: 12.1% | Activity [25]: 124.36 | Activity [26]: 29.9%
